Calls of active or inactive are those of the source. No cut-off for these calls is given here. Bounds are passed on as bounds.

This is an account of results in ChEMBL document CHEMBL2086359, “Tormentic acid derivatives: synthesis and apoptotic activity” (Eur J Med Chem, 2012).

The test system of test [1] is 8505C. In words: Induction of apoptosis in human 8505C cells assessed as induction of cell death after 24 to 48 hrs by AO/PI exclusion dye assay. In kind it is functional, cell-based. The essentials:
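About 1×10^6 cells were grown in 25 cm2 flasks to 80% and given compound-loaded medium for 24–48 h, with blank medium as control. Cells were recovered from the supernatant (300 g, 4 °C), washed and resuspended in PBS. They were mixed 1:1 with AO/PI solution and viewed by fluorescence microscopy: green cells were scored as apoptotic, red as necrotic.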

For a further test, the system named is 518A2. In words: Induction of apoptosis in human 518A2 cells after 24 to 48 hrs by DNA laddering assay. It is filed as functional, cell-based. In short, it runs like this: (§1)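 About 1×10^6 cells were grown in 25 cm2 flasks to 80% and exposed to compound-loaded medium for 24–48 h, with blank medium as control. Cells were collected from the supernatant (300 g, 4 °C), washed in PBS and lysed. Lysates were digested with RNase for 2 h at 37 °C, then with proteinase K for 12 h at 50 °C. DNA was run on agarose gel electrophoresis ([…], 2 h).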

The subject of a further test is NIH3T3. In words: Cytotoxicity against mouse NIH/3T3 cells after 96 hrs by SRB assay. In kind it is cell-based. In short, it runs like this: (§2)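 Monolayer cultures kept in RPMI 1640 with 10% heat-inactivated FBS and penicillin/streptomycin at 37 °C, 5% CO2. Exponentially growing cells were seeded and treated 24 h later with serial dilutions (0–30 µM) for 96 h, with DMSO or DMF at most 0.5% final. Cells were fixed with 10% TCA at 4 °C and stained with 0.4% SRB for about 30 min. Plates were washed with 1% acetic acid and the dye dissolved in 10 mM Tris base. Absorbance was read at 570 nm and survival taken relative to untreated controls. IC50 was estimated from dose–response curves, averaged from at least 5 independent experiments.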

Test [2] can be described thus: Cytotoxicity against human A253 cells after 96 hrs by SRB assay. It is filed as functional, cell-based. In short, it runs like this:
as §2
(In general: The SRB assay estimates cell density from bound dye.)

The next test relates to DLD-1. As to the kind of experiment: Cytotoxicity against human DLD1 cells after 96 hrs by SRB assay. In kind it is functional, cell-based. In short, it runs like this:
as §2

The next test relates to MCF7. As to the kind of experiment: Cytotoxicity against human MCF7 cells after 96 hrs by SRB assay. It is filed as functional, cell-based. In short, it runs like this:
as §2

In test [3] the test system is 8505C. In words: Induction of apoptosis in human 8505C cells after 24 to 48 hrs by DNA laddering assay. In kind it is functional, cell-based. The essentials:
as §1

For the next test, the system named is A2780. In words: Cytotoxicity against human A2780 cells after 96 hrs by SRB assay. It is filed as functional, cell-based. The essentials: as §2
The nature of test [4]: Cytotoxicity against human 518A2 cells after 96 hrs by SRB assay. It is filed as functional, cell-based. The essentials:
as §2

Test [5] deals with 8505C. As to the kind of experiment: Cytotoxicity against human 8505C cells after 96 hrs by SRB assay. It is filed as functional, cell-based. The essentials:
as §2

The next test deals with A549. As to the kind of experiment: Cytotoxicity against human A549 cells after 96 hrs by SRB assay. It is filed as functional, cell-based. The essentials: as §2
The nature of test [6]: Cytotoxicity against human WW030272 cells after 96 hrs by SRB assay. In kind it is cell-based. In short, it runs like this:
as §2

On to `CC1(C)CC[C@]2(C(=O)O)CC[C@]3(C)C(=CC[C@@H]4[C@@]5(C)C[C@@H](O)[C@H](O)C(C)(C)[C@@H]5CC[C@]43C)[C@@H]2C1`, for which, in the test on 8505C [1], the outcome was Active.
`COC(=O)[C@]12CC[C@@H](C)[C@@](C)(O)[C@H]1C1=CC[C@@H]3[C@@]4(C)C[C@@H](OC(=O)CCl)[C@H](O)C(C)(C)[C@@H]4CC[C@@]3(C)[C@]1(C)CC2`: the outcome in the test on 518A2 and in the test with 8505C [3] was Active. For the same compound, the IC50 with NIH3T3 was determined as 2.1 µmol; in test [2], 4.6 µmol; in the test on DLD-1, 3.7 µmol; with MCF7 it was 2.6 µmol; with A2780, 2.6 µmol; in test [4] it was 4.5 µmol. In addition, the figures for the IC50 with 8505C [5] and in the test with A549 were 4.6 µmol and 9.7 µmol, respectively.
Turning to `CC(=O)O[C@H]1[C@H](O)C[C@]2(C)[C@H]3CC=C4[C@H]5[C@](C(=O)O)(CC[C@@H](C)[C@@]5(C)O)CC[C@@]4(C)[C@]3(C)CC[C@H]2C1(C)C`, the outcome with 518A2 and in the test on 8505C [3] was Active. Also, the IC50 in the test with NIH3T3 is greater than 30 µmol; in [2] it was greater than 30 µmol; with DLD-1 it was greater than 30 µmol; with MCF7, 26.2 µmol; in the test with A2780, 28.1 µmol; in test [4], greater than 30 µmol. Further, the IC50 in the test with 8505C [5] and in the test on A549 was greater than 30 µmol in each case.
As to `COC(=O)[C@]12CC[C@@H](C)[C@@](C)(O)[C@H]1C1=CC[C@@H]3[C@@]4(C)C[C@@H](O)[C@@H](O)C(C)(C)[C@@H]4CC[C@@]3(C)[C@]1(C)CC2` [EUSCAPHIC ACID METHYL ESTER], the outcome with 518A2 and with 8505C [3] was Active. Besides, the IC50 in the test with NIH3T3 is greater than 30 µmol; in test [2] it was 16.4 µmol; in the test with DLD-1 it was 35.8 µmol; in the test with MCF7 it was 17.8 µmol; in [6], 23.4 µmol; in the test with A2780, 12.8 µmol. The IC50 in [4] was found to be 27.7 µmol; in the test with 8505C [5], 29.3 µmol; with A549, 30.6 µmol.
Consider `COC(=O)[C@]12CC[C@@H](C)[C@@](C)(O)[C@H]1C1=CC[C@@H]3[C@@]4(C)C=C(O)C(=O)C(C)(C)[C@@H]4CC[C@@]3(C)[C@]1(C)CC2`, for which the result with 518A2 and in the test with 8505C [3] was Active. The IC50 in the test with NIH3T3 is greater than 30 µmol; in test [2], greater than 30 µmol; in the test with DLD-1 it was greater than 30 µmol; in the test on MCF7 it was 26 µmol; in the test with A2780 it was greater than 30 µmol; in test [4], 17.2 µmol. Also, the IC50 in the test on 8505C [5] is 25 µmol; in the test on A549, greater than 30 µmol.
In the case of `CC(=O)O[C@@H]1C[C@]2(C)[C@H]3CC=C4[C@H]5[C@](C(=O)O)(CC[C@@H](C)[C@@]5(C)O)CC[C@@]4(C)[C@]3(C)CC[C@H]2C(C)(C)[C@H]1O`, the outcome in the test on 518A2 and in the test with 8505C [3] was Active. Besides, the IC50 is greater than 30 µmol in the test with NIH3T3; greater than 30 µmol in test [2]; greater than 30 µmol in the test on DLD-1; 25.3 µmol in the test on MCF7; 24.3 µmol in the test on A2780; greater than 30 µmol in [4]. The IC50 in the test with 8505C [5] and in the test on A549 was greater than 30 µmol throughout.
`COC(=O)[C@]12CC[C@@H](C)[C@@](C)(O)[C@H]1C1=CC[C@@H]3[C@@]4(C)C[C@@H](O)C(=O)C(C)(C)[C@@H]4CC[C@@]3(C)[C@]1(C)CC2`: the outcome in the test on 518A2 and with 8505C [3] was Active. The IC50 in the test with NIH3T3 amounted to 7.7 µmol; in test [2], 6.8 µmol; with DLD-1, 18 µmol; in the test on MCF7 it was 9.4 µmol; with A2780 it was 4.9 µmol; in test [4], 8.9 µmol. In addition, the IC50 with 8505C [5] amounted to 12.9 µmol; with A549, 11.8 µmol.
Take `COC(=O)[C@]12CC[C@@H](C)[C@@](C)(O)[C@H]1C1=CC[C@@H]3[C@@]4(C)C[C@@H](O)[C@H](OC(=O)CCl)C(C)(C)[C@@H]4CC[C@@]3(C)[C@]1(C)CC2`: the result in the test on 518A2 and in the test with 8505C [3] was Active. For the same compound, the IC50 in the test on NIH3T3 was determined as 4.2 µmol; in [2] it was 4.1 µmol; in the test on DLD-1, 6 µmol; in the test on MCF7, 6.9 µmol; with A2780 it was 4.1 µmol; in test [4], 5.5 µmol. In addition, the IC50 was determined as 7.5 µmol with 8505C [5] and 10 µmol in the test on A549.
In the case of `COC(=O)[C@]12CC[C@@H](C)[C@@](C)(O)[C@H]1C1=CC[C@@H]3[C@@]4(C)C[C@H](O)[C@H](O)C(C)(C)[C@@H]4CC[C@@]3(C)[C@]1(C)CC2`, the outcome in the test with 518A2 and in the test with 8505C [3] was Active. The IC50 in the test with NIH3T3 was greater than 30 µmol; in test [2] it was 15.3 µmol; with DLD-1 it was greater than 30 µmol; in the test on MCF7, 22.6 µmol; in the test with A2780, 18.9 µmol; in test [4], greater than 30 µmol. The IC50 in the test with 8505C [5] and with A549 was greater than 30 µmol each time.
As to `CC(=O)O[C@@H]1C[C@]2(C)[C@H]3CC=C4[C@H]5[C@](C(=O)O)(CC[C@@H](C)[C@@]5(C)O)CC[C@@]4(C)[C@]3(C)CC[C@H]2C(C)(C)[C@H]1OC(C)=O`, the result in the test on 518A2 and in the test with 8505C [3] was Active. For the same compound, the IC50 was 32.3 µmol with NIH3T3; 27.3 µmol in test [2]; greater than 30 µmol in the test on DLD-1; 20.4 µmol in the test on MCF7; 17.6 µmol in the test with A2780; greater than 30 µmol in test [4]. Also, the IC50 in the test with 8505C [5] and in the test on A549 was greater than 30 µmol each time.
Regarding `COC(=O)[C@]12CC[C@@H](C)[C@@](C)(O)[C@H]1C1=CC[C@@H]3[C@@]4(C)C[C@@H](OC(C)=O)C(=O)C(C)(C)[C@@H]4CC[C@@]3(C)[C@]1(C)CC2`, the outcome in the test with 518A2 and in the test on 8505C [3] was Active. For the same compound, the IC50 with NIH3T3 stood at 25.1 µmol; in [2], 18.5 µmol; with DLD-1, 28.2 µmol; with MCF7, 14.8 µmol; in the test with A2780, 9 µmol; in test [4] it was 28.9 µmol. Besides, the IC50 with 8505C [5] is greater than 30 µmol; with A549, 31.3 µmol.
For the compound `COC(=O)[C@]12CC[C@@H](C)[C@@](C)(O)[C@H]1C1=CC[C@@H]3[C@@]4(C)CC(=O)[C@H](O)C(C)(C)[C@@H]4CC[C@@]3(C)[C@]1(C)CC2`, the outcome with 518A2 and in the test on 8505C [3] was Active. The IC50 was 19.2 µmol in the test on NIH3T3; greater than 30 µmol with DLD-1; 28.7 µmol with MCF7; 17.8 µmol with A2780; greater than 30 µmol in [4]; greater than 30 µmol in the test on 8505C [5].
On to `COC(=O)[C@]12CC[C@@H](C)[C@@](C)(O)[C@H]1C1=CC[C@@H]3[C@@]4(C)CC(=O)[C@H](OC(C)=O)C(C)(C)[C@@H]4CC[C@@]3(C)[C@]1(C)CC2`, for which the outcome in the test with 518A2 and in the test with 8505C [3] was Active. For the same compound, the IC50 with NIH3T3 was 6.7 µmol; in [2], 6.7 µmol; with DLD-1, 13.5 µmol; in the test on MCF7, 8.2 µmol; with A2780, 4.4 µmol; in test [4] it was 5.6 µmol. The figures for the IC50 in the test on 8505C [5] and in the test on A549 were 7 µmol and 7.8 µmol, respectively.
